UPR XBP1 act: activators of adaptive XBP1 UPR arm, primary screen, cell-based, CHO-XBP1 luciferase reporter, luminescence, uHTS | activation, % at 20 µM | IRE1-XBP1 UPR activation; percent of tunicamycin response, DMSO as zero | 330,000 compounds, 0.33% hits;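 active means versus positive control, 20 µM dose yields 30% or more activation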;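 further: 100% = tunicamycin at 10 µg/mL and 0% = DMSO only wells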
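Signal: luciferase luminescence; Assay system: CHO-XBP1 luciferase reporter cells; Amount: one thousand reporter cells per well; Dosing: 20 µM single concentration, DMSO 1%; Benchmarks: high control tunicamycin 10 µg/mL final, low control DMSO vehicle only; Schedule: 6 h compound exposure at 37 °C, 5% CO2; Evaluation: percent activation relative to tunicamycin reference.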
CHOP inhibitor: inhibitors of CHOP promoter induction, primary screen, cell-based, unfolded protein response, luciferase reporter. CHO-K1 CHOP-promoter luciferase, tunicamycin-induced, 15-18 h. inhibition, % at 10 µM. 220,000 compounds, 3.8% hits. AID 2732, 2010;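 active means compounds that reduced the stress-induced luciferase reporter signal by more than about 70% of percent inhibition, limit read from the data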;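 further: 0% = tunicamycin plus vehicle and 100% = wells without tunicamycin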
PvdQ acylase: P. aeruginosa PvdQ acylase inhibitors, primary screen, biochemical, fluorescence, plate reader and imaging, single point | PvdQ acylase [Pseudomonas aeruginosa LESB58] | purified PvdQ acylase | inhibition, % at 10 µM | 340,000 compounds, 0.063% hits | AID 488965, 2010; in the data active means inhibition above about 30%, passing the limit was not always enough;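 further: 0% = vehicle neutral wells and 100% = reference inhibitor wells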
CHOP UPR activ: activators of apoptotic CHOP UPR arm, primary screen, cell-based, CHO-CHOP luciferase reporter, luminescence, uHTS; UPR activation; percent of tunicamycin response over DMSO baseline; activation, % at 10 µM; 330,000 compounds, 0.34% hits;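 active means at 10 µM dose, activation of 40% or more, normalized to positive control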;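 further: 100% = tunicamycin at 10 µg/mL and 0% = DMSO alone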
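assay system = CHO CHOP reporter cells | amount = 500 CHO-CHOP cells per well | buffer or medium = F12 with 10% FBS | incubation = 16-18 h cell attachment, then 6 h compound exposure, 37 °C | detection = luminescence read with Steady-Glo | read-out = percent activation relative to tunicamycin control | controls = tunicamycin high control, DMSO low control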
UPR XBP1 confirm: IRE1-XBP1 UPR arm activators, confirmation, cell-based, CHO-XBP1 luciferase reporter, luminescence, single concentration; shares compounds with UPR XBP1 act; activation, % at 20 µM; 1,000 compounds, 63% hits; AID 485299, 2010;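 active means reporter signal at least 30% of the positive control's activation in two or more of four replicate wells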;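 further: plate controls were DMSO negative control for no effect and tunicamycin 10 µg/mL positive control for full effect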
Active calls of the source: *; · = no result shown. Shown is part of a subset that was picked to be rich in hits.

SMILES	UPR XBP1 act	CHOP inhibitor	PvdQ acylase	CHOP UPR activ	UPR XBP1 confirm
COc1ccc(C(=O)NC(=S)NNC(=O)[C@H]2C[C@@H]2c2ccccc2)cc1OC	65*	34	6	1	14
CSc1ccccc1-c1n[nH]c(=S)o1	1	-1	-5	0	·
Cc1cc(N2CCN(c3nc(-c4ccc([N+](=O)[O-])cc4)cs3)CC2)c2ccccc2n1	68*	82*	-14	9	39*
CC1CCCCC1Nc1ncnc2sccc12 (centres undefined)	-1	·	8	1	·
CCOc1cccc2sc(N(CCCN(C)C)C(=O)c3ccc(S(=O)(=O)N(CC)Cc4ccccc4)cc3)nc12	43*	·	-10	9	12
CC(=O)Oc1ccc(-c2cccc(C(=O)NCCCO)c2)cc1	-1	-7	12	1	·
C=C(C)COc1ccc(-c2nc(N)ncc2Oc2ccc(OC)cc2)c(O)c1	2	67	12	2	·
O=C(c1ccc([N+](=O)[O-])s1)N1CCN(c2cccc(Cl)c2)CC1	-2	6	-3	3	·
Cc1sc2nc(CSc3ccccc3)nc(N3CCC(C(N)=O)CC3)c2c1C	14	19	-15	1	·
COc1cc(-c2noc(C)c2/C=C/c2ccc(OC(C)=O)cc2)cc(OC)c1OC	32*	·	1	3	32*
COc1cc(OC)c2c(-c3cccc(-c4ccc(CO)cc4)c3)cc(=O)oc2c1	34*	·	-6	0	30*
C/C(=N\Nc1ccc(F)cc1F)c1ccc(F)cc1	-2	-3	·	0	·
O=C(NCC1CCCO1)c1nn2c(C(F)(F)F)cc(-c3cc(Br)cs3)nc2c1Br (centres undefined)	42*	·	-1	6	40*
COC(=O)CSC1=NS(=O)(=O)c2ccccc21	-2	27	-12	-1	·
O=C(NCC1CCCO1)c1nn2c(C(F)(F)F)cc(-c3ccco3)nc2c1Cl (centres undefined)	-3	·	-16	0	·
Cc1ccc(C2=Nc3ccc(Br)cc3C(c3ccncc3)=NN2)cc1	37*	31	-4	4	45*
CCCCNC(=O)C(c1ccc(OCC(=O)OC)c(C(=O)OC)c1)N(CCOC)C(=O)CCCCCN1C(=O)NC(c2ccc(-c3ccccc3)cc2)C(C(=O)OCc2ccccc2)=C1C (centres undefined)	-3	36	·	1	·
CCOC(=O)c1c(NC(=O)c2cc(C)on2)c2cc([N+](=O)[O-])ccc2n1C	84*	-5	·	20	49*
CN1Cc2c(N3CCOCC3)nc3sc(C(=O)c4ccc(Br)cc4)c(N)c3c2CC1(C)C	38*	-10	·	8	63*
COc1cccc(C(=O)Nc2cccc3ccccc23)c1	-5	·	-22	2	·
O=[N+]([O-])c1ccc(COc2ncnc3ccccc23)cc1	-3	15	-3	1	·
Cc1ccc(-c2nnn(CC(=O)Nc3ccc(S(=O)(=O)N4CCC(C)CC4)cc3)n2)cc1	44*	-26	-2	4	56*
COc1cccc(N(CC(=O)NCC2CCCO2)C(=O)CCC(=O)Nc2nccs2)c1 (centres undefined)	-1	19	-7	0	·
COCc1nnc(NC(=O)c2ccccc2[N+](=O)[O-])s1	0	15	-8	2	·
O=C(Oc1ccc2c(c1)OCC2=O)c1ccccc1	37*	24	-1	7	24
SMILES	UPR XBP1 act	CHOP inhibitor	PvdQ acylase	CHOP UPR activ	UPR XBP1 confirm
O=Cc1cc2ccccc2nc1SCc1ccc(Cl)c(Cl)c1	34*	-8	-7	4	39*
Cc1sc2nc(CSc3ccc([N+](=O)[O-])cc3)[nH]c(=O)c2c1C	-2	45	·	1	·
COc1cc(F)ccc1S(=O)(=O)NCc1cccnc1	2	·	-17	2	·
CCC(C)c1ccccc1NC(=O)COC(=O)c1ccc2[nH]c3c(c2c1)CCCC3 (centres undefined)	-2	22	-6	1	·
COC(=O)c1c(C)oc2ccc(N(C(=O)Oc3ccccc3)S(=O)(=O)c3ccc(Cl)c([N+](=O)[O-])c3)cc12	32*	83*	-9	4	139*
O=C(NC1CCCCC1)c1cccc2c1C(=O)c1ccc(-c3ccc(OC(F)(F)F)cc3)cc1S2(=O)=O	75*	·	6	28	67*
COc1ccccc1NC(CC(=O)c1ccccc1)C(=O)OCC(=O)c1ccc(C)c(C)c1 (centres undefined)	36*	3	-7	2	-2
COc1cccc(COC(=O)c2cc(=O)[nH]c3ccc(S(=O)(=O)N4CCOCC4)cc23)c1OC	3	·	6	2	·
O=C(COc1ccc2ccc(=O)oc2c1)Nc1c(Cl)cccc1C(F)(F)F	31*	·	-17	-2	-2
O=C(CSCc1ccc(Cl)cc1)Nc1ccc(-c2nnc(-c3ccccc3)o2)cc1	107*	67	11	28	72*
Cc1c2c(nc3ccccc13)CCC(C)C2 (centres undefined)	0	52	-3	0	·
COc1ccc2cc3cc(C(=O)Nc4ccccc4N4CCN(C)CC4)oc3nc2c1	40*	86*	-5	3	13
C=CCOc1ccc(/C=N/N2C(=O)C(CC(=O)Nc3ccc(F)cc3F)SC2=NC)cc1 (centres undefined)	51*	70*	-2	2	81*
COc1ccc(N(CC(=O)Nc2c(C)n(C)n(-c3ccccc3)c2=O)S(=O)(=O)c2ccccc2)cc1OC	90*	0	12	1	1
CCOC(=O)c1ccc(Cl)c(NC(=O)c2cccnc2)c1	-4	-3	·	0	·
COc1cc(/C=C/c2ccc3cccc(O)c3n2)cc(Cl)c1OC	66*	·	-7	19	17
CN(C)C(=O)CCc1nc(-c2ccc(C(C)(C)C)cc2)no1	-4	44	-5	2	·
O=C(COC(=O)/C=C/C(=O)N1CCN(c2ccccc2)CC1)NC(c1ccccc1)c1ccccc1	-2	-6	-7	1	·
O=C(SCC(O)C(O)CS)c1cccs1 (centres undefined)	4	1	-6	-3	·
Nc1nc(Nc2cccc(C(F)(F)F)c2)nc(C(F)(F)F)n1	34*	-5	-3	1	49*
Cc1cccn2c(=O)c3cc(C(=O)NCCc4ccccc4)c(=N)n(Cc4ccco4)c3nc12	0	·	-10	6	·

From PubChem BioAssay
